The values that follow come from ChEMBL document CHEMBL4251567 (Eur J Med Chem, 2018).

Experiment [1] concerns the target T1, Protein deacetylase HDAC6 (Homo sapiens) (UniProt Q9UBN7).
T1 sequence (whole entry): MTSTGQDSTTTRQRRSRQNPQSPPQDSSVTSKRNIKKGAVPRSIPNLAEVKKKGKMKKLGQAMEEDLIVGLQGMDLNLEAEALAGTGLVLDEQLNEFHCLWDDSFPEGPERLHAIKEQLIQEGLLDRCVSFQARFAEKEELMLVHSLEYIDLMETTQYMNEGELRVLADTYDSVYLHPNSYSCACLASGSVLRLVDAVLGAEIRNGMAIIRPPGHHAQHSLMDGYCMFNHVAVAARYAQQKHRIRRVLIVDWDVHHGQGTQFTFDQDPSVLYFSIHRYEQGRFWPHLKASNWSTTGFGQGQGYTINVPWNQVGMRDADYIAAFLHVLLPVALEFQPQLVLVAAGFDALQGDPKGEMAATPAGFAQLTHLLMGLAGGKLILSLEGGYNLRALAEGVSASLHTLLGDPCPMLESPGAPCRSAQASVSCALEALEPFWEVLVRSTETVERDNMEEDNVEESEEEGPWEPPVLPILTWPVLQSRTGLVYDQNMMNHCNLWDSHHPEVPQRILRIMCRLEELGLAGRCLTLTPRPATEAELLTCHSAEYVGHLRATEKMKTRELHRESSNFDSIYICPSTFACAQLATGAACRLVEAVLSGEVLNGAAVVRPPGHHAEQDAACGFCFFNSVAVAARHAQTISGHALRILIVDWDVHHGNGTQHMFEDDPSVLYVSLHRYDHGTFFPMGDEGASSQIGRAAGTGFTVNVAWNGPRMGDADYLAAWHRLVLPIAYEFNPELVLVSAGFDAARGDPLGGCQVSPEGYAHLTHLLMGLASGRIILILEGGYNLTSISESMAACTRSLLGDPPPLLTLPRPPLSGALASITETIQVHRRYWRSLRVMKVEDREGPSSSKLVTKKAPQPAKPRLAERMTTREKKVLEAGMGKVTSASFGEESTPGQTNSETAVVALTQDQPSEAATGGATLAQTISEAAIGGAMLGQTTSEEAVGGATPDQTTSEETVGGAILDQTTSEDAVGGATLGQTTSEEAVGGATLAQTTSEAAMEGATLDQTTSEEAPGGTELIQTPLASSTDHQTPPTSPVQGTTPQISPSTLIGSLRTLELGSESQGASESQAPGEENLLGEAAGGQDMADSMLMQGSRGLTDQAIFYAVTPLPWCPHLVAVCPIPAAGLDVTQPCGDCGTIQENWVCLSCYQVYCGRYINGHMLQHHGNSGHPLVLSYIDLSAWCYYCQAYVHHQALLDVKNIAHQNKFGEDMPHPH
The experiment in a line: Inhibition of HDAC6 in human HeLa-S3 cell lysates assessed as remaining activity at 5 uM preincubated for 15 mins followed by HDAC-Glo substrate addition measured after 30 to 40 mins by […] relative to control. Put shortly:
(§1)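 HDAC6 captured on an anti-HDAC6 antibody-coated plate (2 μg/mL, pH 9.4 carbonate buffer, milk-blocked). HeLa-S3 lysate loaded at 1 mg/mL, 1 h at 4 °C, then washed. 15 min RT preincubation with inhibitor in DMSO; HDAC-Glo reagent added, luminescence read at 30-40 min. Concentrations are final. Background = no-antibody well; values are % activity versus DMSO control.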

The target in experiment [2] is T1, Protein deacetylase HDAC6 (Homo sapiens). The experiment in a line: Inhibition of HDAC6 in human HeLa-S3 cell lysates assessed as remaining activity at 8 x 10^-7 M preincubated for 15 mins followed by HDAC-Glo substrate addition measured after 30 to 40 mins by […] relative to control. Put shortly:
as §1

The target in experiment [3] is Histone deacetylase (Homo sapiens) (UniProt Q13547+O15379+Q9UBN7+Q92769+Q9UQL6+Q8WUI4+Q9BY41+Q96DB2+P56524+Q9UKV0+Q969S8). The experiment in a line: Inhibition of HDAC in human HeLa-S3 cell lysates assessed as residual activity at 1.2 x 10^-5 M preincubated for 15 mins followed by HDAC-Glo substrate addition measured after 35 mins by […] relative to control. Format: protein assay.

The target of experiment [4] is Histone deacetylase 1 (Homo sapiens) (UniProt Q13547). The experiment in a line: Inhibition of HDAC1 in human HeLa-S3 cell lysates assessed as remaining activity at […] preincubated for 15 mins followed by HDAC-Glo substrate addition measured after 30 to 40 mins by […] relative to control.
Chain of Histone deacetylase 1 (Homo sapiens) (Q13547 whole entry): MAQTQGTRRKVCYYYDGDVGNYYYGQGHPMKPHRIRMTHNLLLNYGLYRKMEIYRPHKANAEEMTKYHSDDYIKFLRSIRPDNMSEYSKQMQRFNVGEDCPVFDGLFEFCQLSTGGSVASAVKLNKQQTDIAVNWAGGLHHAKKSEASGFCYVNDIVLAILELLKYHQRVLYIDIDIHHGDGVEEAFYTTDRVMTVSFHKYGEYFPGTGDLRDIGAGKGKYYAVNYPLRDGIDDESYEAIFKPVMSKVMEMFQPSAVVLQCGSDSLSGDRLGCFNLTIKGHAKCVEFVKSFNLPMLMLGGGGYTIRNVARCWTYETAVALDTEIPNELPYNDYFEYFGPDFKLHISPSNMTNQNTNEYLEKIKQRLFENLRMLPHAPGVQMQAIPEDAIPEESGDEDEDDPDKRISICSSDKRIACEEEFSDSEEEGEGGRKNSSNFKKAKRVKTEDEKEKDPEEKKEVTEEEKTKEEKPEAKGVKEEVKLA
The target of experiment [5] is Histone deacetylase 2 (Homo sapiens) (UniProt Q92769). Briefly: Inhibition of HDAC2 in human HeLa-S3 cell lysates assessed as remaining activity at […] preincubated for 15 mins followed by HDAC-Glo substrate addition measured after 30 to 40 mins by […] relative to control.
Chain of Histone deacetylase 2 (Homo sapiens) (Q92769 whole entry, canonical isoform): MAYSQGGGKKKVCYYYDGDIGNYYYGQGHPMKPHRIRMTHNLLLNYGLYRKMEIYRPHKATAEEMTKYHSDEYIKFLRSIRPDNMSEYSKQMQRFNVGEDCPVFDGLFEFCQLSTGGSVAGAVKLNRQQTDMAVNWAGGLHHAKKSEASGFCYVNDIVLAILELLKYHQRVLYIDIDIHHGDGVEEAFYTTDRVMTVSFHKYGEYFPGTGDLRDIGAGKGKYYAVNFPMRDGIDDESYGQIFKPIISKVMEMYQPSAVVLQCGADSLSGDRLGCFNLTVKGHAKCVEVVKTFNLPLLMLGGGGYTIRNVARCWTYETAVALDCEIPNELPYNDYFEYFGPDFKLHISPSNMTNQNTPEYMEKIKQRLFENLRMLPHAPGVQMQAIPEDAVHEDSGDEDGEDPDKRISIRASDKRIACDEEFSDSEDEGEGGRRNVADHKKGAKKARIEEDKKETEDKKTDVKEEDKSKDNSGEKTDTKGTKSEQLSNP
Experiment [6] concerns the target Histone deacetylase 1 (Homo sapiens) (UniProt Q13547). The experiment in a line: Inhibition of HDAC1 in human HeLa-S3 cell lysates assessed as remaining activity at 1.6 x 10^-5 M preincubated for 15 mins followed by HDAC-Glo substrate addition measured after 30 to 40 mins by […] relative to control. Put shortly:
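HDAC1 was captured from HeLa-S3 lysate (100 μg/mL) onto wells precoated with anti-HDAC1 antibody (10 μg/mL, carbonate buffer pH 9.4) and milk-blocked, 1 h at 4 °C, then washed. Inhibitor in DMSO was added in HDAC-Glo buffer for 15 min at room temperature. HDAC-Glo reagent was added and luminescence read after 30-40 min. Concentrations are final. No-antibody background subtracted; % of DMSO control.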

The target of experiment [7] is Histone deacetylase 3 (Homo sapiens) (UniProt O15379). Briefly: Inhibition of HDAC3 in human HeLa-S3 cell lysates assessed as remaining activity at 1.6 x 10^-5 M preincubated for 15 mins followed by HDAC-Glo substrate addition measured after 30 to 40 mins by […] relative to control. The method, boiled down:
(§2)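 Antibody-capture (ELISA-type) assay: HDAC antibody coated in carbonate/bicarbonate buffer pH 9.4, wells blocked with 5% milk in TBST. HeLa-S3 lysate added at 1 mg/mL for HDAC3, 1 h at 4 °C, then washed. Inhibitor in DMSO preincubated 15 min at RT in HDAC-Glo buffer. HDAC-Glo reagent added, luminescence read after 30-40 min. Concentrations are final. Background = no-antibody well; activity given as % of DMSO control.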

Experiment [8] has the same target. Briefly: Inhibition of HDAC3 in human HeLa-S3 cell lysates assessed as remaining activity at 1 x 10^-6 M preincubated for 15 mins followed by HDAC-Glo substrate addition measured after 30 to 40 mins by […] relative to control. The method, boiled down:
as §2

For experiment [9], the target named is Histone deacetylase 2 (Homo sapiens) (UniProt Q92769). Briefly: Inhibition of HDAC2 in human HeLa-S3 cell lysates assessed as remaining activity at 1.25 uM preincubated for 15 mins followed by HDAC-Glo substrate addition measured after 30 to 40 mins by […] relative to control. The method, boiled down: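 Same antibody-capture format as the other class I isoforms. HeLa-S3 lysate added at 100 μg/mL for HDAC1 and HDAC2, 1 h at 4 °C, then washed. Inhibitor in DMSO preincubated 15 min at RT; HDAC-Glo reagent added and luminescence read after 30-40 min. Concentrations are final. Signal corrected against a well without antibody; activity expressed as % of DMSO control.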

Chain of Histone deacetylase 3 (Homo sapiens) (O15379 whole entry): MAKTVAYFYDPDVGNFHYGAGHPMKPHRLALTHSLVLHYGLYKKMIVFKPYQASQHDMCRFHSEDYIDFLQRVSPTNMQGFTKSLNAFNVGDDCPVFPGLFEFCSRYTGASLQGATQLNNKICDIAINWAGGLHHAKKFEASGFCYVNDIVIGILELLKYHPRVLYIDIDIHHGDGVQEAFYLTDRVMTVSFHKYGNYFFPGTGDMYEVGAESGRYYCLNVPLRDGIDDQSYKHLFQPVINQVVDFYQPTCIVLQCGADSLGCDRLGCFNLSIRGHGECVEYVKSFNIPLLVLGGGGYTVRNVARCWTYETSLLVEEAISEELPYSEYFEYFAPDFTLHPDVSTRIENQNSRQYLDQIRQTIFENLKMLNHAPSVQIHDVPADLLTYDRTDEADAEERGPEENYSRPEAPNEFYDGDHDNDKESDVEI

With `O=C(CCC(CCCC(=O)Nc1ccccc1)Cc1ccccc1)NO` (racemic), in experiment [1], the Activity came out at 2.9%.
Consider `O=C(CC[C@H](CCCC(=O)Nc1ccccc1)Cc1ccccc1)NO`, for which the Activity in experiment [2] turned out to be 16%.
As for `CCC(CCCC(=O)Nc1ccccc1)CCC(=O)NO` (centres undefined), the Activity in experiment [3] worked out at 53%; in [4], 91%; in experiment [5], 87%; in experiment [6], 19%; in experiment [7] it was 17%; in experiment [8], 83%.
Take `CCCCCCC(CCCC(=O)Nc1ccccc1)CCC(=O)NO` (centres undefined): in [9], the Activity turned out to be 101%.
